Rows were chosen to be rich in hits. Some 1.8% of all compounds tested hit in one or more screens of this group.
Hep lipid drop: hepatic lipid droplet formation modulation; actives 0.4% (n = 240,000); AML12 mouse hepatocytes, oleate lipid droplets, BODIPY imaging; inhibition, % at 6.5 µM;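 active = lipid droplet intensity inhibited by at least 50%, with more than 500 cells counted; inconclusive = wells with under 300 cells, treated as cytotoxic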
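Assay system: AML12 mouse liver cells | Compound dosing: One dose, 6.5 µM compound | Read-out basis: Droplet intensity reduction, % inhibition | Measured by: Fluorescence imaging, 20x objective, two fields per well | Schedule: Overnight treatment with compound plus oleate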
TAG inh: reduces triacylglycerol accumulation in H9c2 cells; actives 0.66% (n = 230,000); AID 651582; inhibition, % at 12.5 µM; Nile Red lipid (TAG) fluorescence; cells loaded with 200 µM oleic acid;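 active = pattern-corrected inhibition of lipid staining of at least 50% with the nuclear-stain viability signal not falling by more than 50%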;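 also: 0% = DMSO wells and 100% = triacsin C control wells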
Gli-Sufu antag: blocks Gli-Sufu signaling in a luciferase reporter | actives 0.74% (n = 340,000) | inhibition, % at 5 µM | Sufu-KO-LIGHT fibroblasts, Gli luciferase reporter luminescence;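 active = inhibition above about 55%, limit read from the data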;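 also: 0% = DMSO-treated cells and 100% = wells with medium but no cells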
697 NFkB inh: inhibitors of the PMA/ionomycin-induced NF-kB reporter in 697 B cells | 697 B-cell NF-kB luciferase reporter, 16 h | inhibition, % at 4 µM | actives 0.33% (n = 330,000) | AID 435022; in the data active = inhibition above about 35%
hiPSC survival: enhancers of human iPSC single-cell survival; hiPSC single-cell survival, ATPlite luminescence; 100% = ROCK inhibitor wells, 0% = DMSO; survival enhancement, % at 20 µM; actives 0.044% (n = 360,000); AID 602274; in the data active = survival enhancement above about 18%;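 also: cells exposed to compounds for 16 hours before the ATP read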
Jurkat NFkB inh: lowers PMA/ionomycin-induced NF-kB signal in Jurkat cells; PMA/ionomycin-induced NF-kB luciferase reporter, luminescence; inhibition, % at 4 µM; actives 0.53% (n = 330,000); in the data active = inhibition above about 50%
Jurkat NFkB conf: lowers PMA/ionomycin-induced NF-kB signal in Jurkat cells; shares compounds with Jurkat NFkB inh; Jurkat NF-kB luciferase, 16 h; inhibition, % at 4 µM; actives 27% (n = 2,700); AID 435020;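 active = inhibition reaching about 45% at 4 µM in either replicate, limit read from the data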;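 also: plate controls were PMA/ionomycin stimulated DMSO wells for no effect and unstimulated DMSO wells for full effect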
* hit, by the source's call; ? = inconclusive; · = not tested or not shown.

SMILES | Hep lipid drop | TAG inh | Gli-Sufu antag | 697 NFkB inh | hiPSC survival | Jurkat NFkB inh | Jurkat NFkB conf
COc1ccc(-c2ccc3oc(-c4ccsc4)cc(=O)c3c2)cn1 | · | -15.5 | -69.7 | -132.5 | -0.8 | 0.3 | ·
Cc1ccc(O)c(NC(=O)C2CC(c3cccc(Br)c3)=NO2)c1 (stereo unspecified) | · | · | 20.1 | 7.6 | 0.8 | 63.0* | 25.0
O=C(O)c1c[nH]c2nccnc12 | · | -0.9 | · | · | -1.0 | · | ·
CCOC1(c2ccccc2)CC1C(=O)N/N=C/c1cccc([N+](=O)[O-])c1 (stereo unspecified) | -7.0 | -4.0 | 3.7 | -8.5 | 0.8 | -16.1 | ·
CCOc1ccc(N(C(=O)CNC(=O)c2cccs2)C(C(=O)NCC2CCCO2)c2ccc(OC)c(OC)c2)cc1 (stereo unspecified) | 13.5 | · | 19.1 | 6.7 | -0.3 | 5.5 | ·
COc1ccc(NS(=O)(=O)c2cc(NC(=O)c3ccco3)ccc2N2CCCC2)cc1 | -34.9 | · | 0.2 | -111.7 | 1.8 | 61.7* | 8.5
COc1ccc(CCN2CC(C(=O)NCc3ccc(F)cc3)CC2=O)cc1OC (stereo unspecified) | -22.6 | 4.6 | 3.7 | 11.7 | -0.3 | 3.7 | ·
O=C(NC1CCSC1=O)C1CC(=O)N(c2ccc(F)cc2)C1 (stereo unspecified) | 22.4 | · | 22.4 | 14.8 | 1.7 | -11.1 | ·
Cc1ccccc1C(=O)Nc1ccnn1C1CCN(Cc2cnn(C(C)C)c2)CC1 | 13.2 | 4.7 | 11.4 | -0.9 | -0.5 | 1.7 | ·
COc1cccc(NC(=O)CN2C(=O)NC(c3ccccc3)(c3ccccc3)C2=O)c1 | -8.3 | · | -4.4 | 8.9 | 0.5 | 8.1 | ·
COc1cc(OC)cc(C(=O)N2CCN(C(=O)c3cccs3)CC2)c1 | 0.7 | · | 10.2 | -11.4 | 0.4 | -16.2 | ·
COCCNC(=O)c1cc2c(c(-c3cccc(C#Cc4ccc(OC)c(OC)c4)c3)n1)[C@H](CCO)N(S(=O)C(C)(C)C)C2 (stereo partly specified) | · | · | · | · | 1.8 | · | ·
CNc1ncnc2c1ncn2[C@H]1CN(Cc2ccccc2)C[C@@H](CO)O1 | · | -2.3 | · | · | 1.0 | · | ·
O=C(c1ccc2ncsc2c1)N1CCN(c2cccc(C(F)(F)F)c2)CC1 | · | 9.4 | -12.1 | -175.6 | -0.5 | 55.3* | 2.5
O=C(c1ccc2nc[nH]c2c1)N1CCN(c2cccc(C(F)(F)F)c2)CC1 | -11.4 | · | -3.4 | -25.5 | 0.1 | -5.5 | ·
COc1cc(C(=O)NCc2nnc(SCC(=O)N3CCCc4ccccc43)o2)cc(OC)c1OC | -21.7 | -5.4 | -9.9 | -13.8 | 1.0 | 0.9 | ·
CCCCS(=O)(=O)/C=C\C=C/S(=O)(=O)CCCC | -6.9 | 87.9* | 34.2 | -130.6 | 6.0 | 90.3* | 62.8*
O=C(Nc1ccc(N2CCCCCC2)cc1)c1ccc[nH]1 | · | -3.2 | -70.2 | -109.9 | -0.3 | -199.4 | -37.2
Cc1ccc(C)c(S(=O)(=O)N2CCN(Cc3cc4c(cc3O)OCO4)CC2)c1 | · | 4.4 | 0.8 | 0.6 | -0.2 | -8.7 | ·
CC(=O)c1sc(N/N=C2\CC3CC2C(C)C3(C)C)nc1C (stereo unspecified) | 0.0 | 4.8 | -19.8 | -35.7 | -0.4 | -11.7 | ·
CC(C)(C)C(=O)N/C(N)=N/c1nc2ccccc2o1 | -1.7 | 0.2 | -101.2 | -226.4 | 0.7 | -156.0 | -141.1
Cc1cccc(C)c1NC(=O)CN1CCN(C(=O)c2cc(C3CC3)nn2-c2ccccc2)CC1 | · | 2.1 | · | · | -1.6 | · | ·
CC1C(=O)N(Cc2cn(CC3CCCCC3)nn2)CCS(=O)(=O)N1Cc1ccc(-c2cccc(CO)c2)cc1 (stereo unspecified) | · | -7.0 | · | · | -1.4 | · | ·
COc1cc2c(cc1OC)C(C)N(C(=O)c1cc(C)on1)CC2 (stereo unspecified) | -124.2 | 37.8 | 36.9 | 21.3 | -0.5 | 64.3* | 50.7*
CCCc1cc(C(=O)Nc2cc(C)ccc2O)no1 | 7.0 | · | 47.8 | 32.0 | -0.5 | 92.2* | 60.9*
SMILES | Hep lipid drop | TAG inh | Gli-Sufu antag | 697 NFkB inh | hiPSC survival | Jurkat NFkB inh | Jurkat NFkB conf
Cc1ccnc(NC(=O)c2sc3cc(Cl)ccc3c2Cl)c1 | -4.1 | · | -68.8 | -146.0 | -2.5 | -165.4 | -56.1
CCOc1ccc2oc(C(=O)Nc3cc(C)ccn3)c(C)c2c1 | · | 21.1 | -107.0 | -183.6 | -0.4 | -164.2 | -71.7
NNc1nc2c(-c3cccc(C(F)(F)F)c3)nnn2c2ccccc12 | -39.5 | · | -4.5 | -55.8 | 1.6 | -52.9 | ·
COc1ccc(-c2csc(Nc3ccccc3)n2)cc1 | 17.6 | -6.3 | -121.1 | -171.6 | 0.4 | -196.5 | -81.7
COC(=O)c1[nH]c2c(c1C)C(=O)CC(c1cccc(OC)c1)C2 (stereo unspecified) | · | · | 34.8 | -54.4 | -0.9 | 62.5* | 55.5*
Cc1ccc(C(=O)c2cc([N+](=O)[O-])ccc2N2CCCCC2)cc1 | ? | · | 48.1 | 31.6 | 1.6 | 55.6* | 53.3*
Fc1ccc(Nc2nc(-c3ccncc3)nc3ccccc23)cc1F | 28.6 | · | 14.5 | 8.8 | -0.8 | -19.3 | ·
COc1ccc(NC(=O)C2CCCN2C(=O)Oc2ccccc2)cc1 (stereo unspecified) | 2.7 | · | -4.3 | 16.4 | 0.0 | 1.7 | ·
Cc1ncsc1C(=O)N1CCCC(C(=O)c2ccc3ccccc3c2)C1 (stereo unspecified) | -6.3 | -16.9 | 10.4 | -39.1 | -0.2 | 13.2 | ·
COc1ccc(/C=N/NC(=O)CCn2cnc(-c3ccccc3)c2-c2ccccc2)cc1OC | -40.5 | · | 5.4 | -32.6 | -5.6 | 63.9* | 20.4
CCC(c1ccc(O)cc1)C(CC)c1ccc(O)cc1 (stereo unspecified) | · | 0.8 | -3.6 | 5.7 | 1.6 | -3.7 | ·
CCOc1ccc2nc(N3CCCCCC3)sc2c1 | · | · | -83.9 | -235.9 | 0.4 | -233.6 | -148.0
CC(C)c1ccc(-n2nc3ccc(N)cc3n2)cc1 | 24.8 | 12.2 | -91.9 | -95.2 | -1.0 | -168.9 | -40.7
O=C(Nc1ccc(N2CCCCC2)cc1)c1ccccn1 | -0.4 | -5.2 | 64.4* | 20.7 | -5.2 | 66.7* | 68.9*
c1ccc(C2Nc3ccccc3-c3nc4ccccc4n32)cc1 (stereo unspecified) | 4.1 | 25.3 | -21.9 | -48.1 | -1.0 | -8.2 | ·
Cc1cc(C)cc(NC(=O)CSc2nc(CSc3ccc(Cl)cc3)cc(=O)[nH]2)c1 | -9.7 | -4.8 | 1.9 | 7.2 | 0.6 | 8.3 | ·
Cc1ccc(S(=O)(=O)NCCOc2cc(C)ccc2C)cc1 | 6.7 | -6.7 | -13.7 | 6.9 | -0.4 | 12.2 | ·
Cc1cnc(C(=O)Nc2ccc(N3CCN(C(=O)OC(C)(C)C)CC3)cc2)cn1 | -8.0 | 10.8 | 12.4 | -70.0 | -3.8 | 63.9* | 32.8
O=C(NCc1ccccc1)c1ccc(CS(=O)Cc2cccc(Cl)c2)o1 (stereo unspecified) | · | -30.4 | · | · | -2.8 | · | ·
COc1cc(C(=O)N/N=C/c2cc([N+](=O)[O-])cs2)cc(OC)c1OC | ? | · | 21.0 | -17.1 | -2.1 | 67.4* | 42.3
CCCCc1ccc(NC(=O)c2ccc(N(C)S(C)(=O)=O)cc2)cc1 | -2.3 | -6.7 | 4.8 | -29.7 | -0.2 | 50.1* | 54.2*
CS(=O)(=O)Oc1ccc2c(c1)O/C(=C\c1cccc([N+](=O)[O-])c1)C2=O | · | · | -0.7 | 8.1 | 1.0 | -27.9 | ·
Cc1ccc(CNC(=O)c2ccc(N3CCCC3=O)cc2)cc1 | · | · | -0.3 | 7.1 | -0.2 | -2.6 | ·
CCOc1ccc2c(c1)sc(N)[n+]2Cc1cc(C)cc2cccnc12 | -80.7 | · | 19.8 | -80.1 | -0.1 | 62.4* | 51.2*
CCOC(=O)c1c(C)[nH]c(C(=O)OCC(=O)NCc2ccc(OC)c(OC)c2)c1C | · | 8.3 | 1.3 | 10.5 | 0.8 | 4.0 | ·

Source: PubChem BioAssay (Sanford-Burnham Center for Chemical Genomics)
